# Results as given in ChEMBL document CHEMBL3769341, “Discovery and Characterization of GSK2801, a Selective Chemical Probe for the Bromodomains BAZ2A and BAZ2B” (J Med Chem, 2016).
# Calls of active or inactive are those of the source. The rule behind the calls is not given here.
# What was measured:
# [1] = target: Nucleosome-remodeling factor subunit BPTF (Homo sapiens) (UniProt Q12830); test: Binding affinity to biotinylated FALZ (unknown origin) expressed in Escherichia coli at 0.2 to 1 uM by Biolayer Interferometric analysis
# Procedure, shortened: (§1)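 Bromodomains carrying a BirA biotin ligase targeting sequence, coexpressed with BirA in bacteria to give homogeneous in vivo biotin labelling, checked by mass spectrometry. Biotinylated proteins probed by biolayer interferometry with compound at two concentrations, 0.2 and 1.0 μM.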
# [2] = target: Histone acetyltransferase KAT2A (Homo sapiens) (UniProt Q92830); test: Binding affinity to biotinylated GCN5L2 (unknown origin) expressed in Escherichia coli at 0.2 to 1 uM by Biolayer Interferometric analysis; procedure, shortened: as §1
# [3] = target: Protein polybromo-1 (Homo sapiens) (UniProt Q86U86); test: Binding affinity to biotinylated PB1 bromodomain-5 (unknown origin) expressed in Escherichia coli at 0.2 to 1 uM by Biolayer Interferometric analysis; procedure, shortened: as §1
# [4] = target: Nuclear body protein SP140 (Homo sapiens) (UniProt Q13342); test: Binding affinity to biotinylated SP140 (unknown origin) expressed in Escherichia coli at 0.2 to 1 uM by Biolayer Interferometric analysis; procedure, shortened: as §1
# [5] = target: Transcription initiation factor TFIID subunit 1-like (Homo sapiens) (UniProt Q8IZX4); test: Binding affinity to biotinylated TAF1L bromodomain-1 (unknown origin) expressed in Escherichia coli at 0.2 to 1 uM by Biolayer Interferometric analysis; procedure, shortened: as §1
# [6] = target: Transcription initiation factor TFIID subunit 1 (Homo sapiens) (UniProt P21675); test: Binding affinity to biotinylated TAF1 bromodomain-2 (unknown origin) expressed in Escherichia coli at 0.2 to 1 uM by Biolayer Interferometric analysis; procedure, shortened: as §1
# [7] = target: Transcription intermediary factor 1-alpha (Homo sapiens) (UniProt O15164); test: Binding affinity to biotinylated TIF1 bromodomain-1 (unknown origin) expressed in Escherichia coli at 0.2 to 1 uM by Biolayer Interferometric analysis; procedure, shortened: as §1
# [8] = target: Histone-lysine N-methyltransferase ASH1L (Homo sapiens) (UniProt Q9NR48); test: Binding affinity to biotinylated ASH1L bromodomain (unknown origin) expressed in Escherichia coli at 0.2 to 1 uM by Biolayer Interferometric analysis; procedure, shortened: as §1
# [9] = target: Bromodomain-containing protein 2 (Homo sapiens) (UniProt P25440); test: Binding affinity to biotinylated BRD2 bromodomain-2 (unknown origin) expressed in Escherichia coli at 0.2 to 1 uM by Biolayer Interferometric analysis; procedure, shortened: as §1
# [10] = target: Bromodomain-containing protein 2 (Homo sapiens) (UniProt P25440); test: Binding affinity to biotinylated BRD2 bromodomain-1 (unknown origin) expressed in Escherichia coli at 0.2 to 1 uM by Biolayer Interferometric analysis; procedure, shortened: as §1
# [11] = target: Bromodomain-containing protein 3 (Homo sapiens) (UniProt Q15059); test: Binding affinity to biotinylated BRD3 bromodomain-2 (unknown origin) expressed in Escherichia coli at 0.2 to 1 uM by Biolayer Interferometric analysis; procedure, shortened: as §1
# [12] = target: Bromodomain and WD repeat-containing protein 1 (Homo sapiens) (UniProt Q9NSI6); test: Binding affinity to biotinylated WDR9 (unknown origin) expressed in Escherichia coli at 0.2 to 1 uM by Biolayer Interferometric analysis; procedure, shortened: as §1
# [13] = target: Chromatin remodeling regulator CECR2 (Homo sapiens) (UniProt Q9BXF3); test: Binding affinity to biotinylated CECR2 (unknown origin) expressed in Escherichia coli at 0.2 to 1 uM by Biolayer Interferometric analysis; procedure, shortened: as §1
# [14] = target: Bromodomain-containing protein 4 (Homo sapiens) (UniProt O60885); test: Binding affinity to biotinylated BRD4 bromodomain-2 (unknown origin) expressed in Escherichia coli at 0.2 to 1 uM by Biolayer Interferometric analysis; procedure, shortened: as §1
# [15] = target: Protein polybromo-1 (Homo sapiens) (UniProt Q86U86); test: Binding affinity to biotinylated PB1 bromodomain-1 (unknown origin) expressed in Escherichia coli at 0.2 to 1 uM by Biolayer Interferometric analysis; procedure, shortened: as §1
# [16] = target: Bromodomain-containing protein 4 (Homo sapiens) (UniProt O60885); test: Binding affinity to biotinylated BRD4 bromodomain-1 (unknown origin) expressed in Escherichia coli at 0.2 to 1 uM by Biolayer Interferometric analysis; procedure, shortened: as §1
# [17] = target: Protein polybromo-1 (Homo sapiens) (UniProt Q86U86); test: Binding affinity to biotinylated PB1 bromodomain-2 (unknown origin) expressed in Escherichia coli at 0.2 to 1 uM by Biolayer Interferometric analysis; procedure, shortened: as §1
# [18] = target: Transcription intermediary factor 1-beta (Homo sapiens) (UniProt Q13263); test: Binding affinity to biotinylated TRIM28 (unknown origin) expressed in Escherichia coli at 0.2 to 1 uM by Biolayer Interferometric analysis; procedure, shortened: as §1
# [19] = target: Bromodomain testis-specific protein (Homo sapiens) (UniProt Q58F21); test: Binding affinity to biotinylated BRDT bromodomain-2 (unknown origin) expressed in Escherichia coli at 0.2 to 1 uM by Biolayer Interferometric analysis; procedure, shortened: as §1
# [20] = target: CREB-binding protein (Homo sapiens) (UniProt Q92793); test: Binding affinity to biotinylated CREBBP (unknown origin) expressed in Escherichia coli at 0.2 to 1 uM by Biolayer Interferometric analysis; procedure, shortened: as §1
# [21] = target: Bromodomain testis-specific protein (Homo sapiens) (UniProt Q58F21); test: Binding affinity to biotinylated BRDT bromodomain-1 (unknown origin) expressed in Escherichia coli at 0.2 to 1 uM by Biolayer Interferometric analysis; procedure, shortened: as §1
# [22] = target: Bromodomain and WD repeat-containing protein 3 (Homo sapiens) (UniProt Q6RI45); test: Binding affinity to biotinylated BRWD3 bromodomain-2 (unknown origin) expressed in Escherichia coli at 0.2 to 1 uM by Biolayer Interferometric analysis; procedure, shortened: as §1
# [23] = target: SWI/SNF-related matrix-associated actin-dependent regulator of chromatin subfamily A member 4 (Homo sapiens) (UniProt P51532); test: Binding affinity to biotinylated SMARCA4 (unknown origin) expressed in Escherichia coli at 0.2 to 1 uM by Biolayer Interferometric analysis; procedure, shortened: as §1
# [24] = target: Transcription initiation factor TFIID subunit 1 (Homo sapiens) (UniProt P21675); test: Binding affinity to biotinylated TAF1 bromodomain-1 (unknown origin) expressed in Escherichia coli at 0.2 to 1 uM by Biolayer Interferometric analysis; procedure, shortened: as §1
# [25] = target: Bromodomain-containing protein 1 (Homo sapiens) (UniProt O95696); test: Binding affinity to biotinylated BRD1 (unknown origin) expressed in Escherichia coli at 0.2 to 1 uM by Biolayer Interferometric analysis; procedure, shortened: as §1
# [26] = target: ATPase family AAA domain-containing protein 2 (Homo sapiens) (UniProt Q6PL18); test: Binding affinity to biotinylated ATAD2 (unknown origin) expressed in Escherichia coli at 0.2 to 1 uM by Biolayer Interferometric analysis; procedure, shortened: as §1
# [27] = target: ATPase family AAA domain-containing protein 2B (Homo sapiens) (UniProt Q9ULI0); test: Binding affinity to biotinylated KIAA1240 (unknown origin) expressed in Escherichia coli at 0.2 to 1 uM by Biolayer Interferometric analysis; procedure, shortened: as §1
# [28] = target: Histone acetyltransferase p300 (Homo sapiens) (UniProt Q09472); test: Binding affinity to biotinylated EP300 (unknown origin) expressed in Escherichia coli at 0.2 to 1 uM by Biolayer Interferometric analysis; procedure, shortened: as §1
# Peregrin (Homo sapiens) = Peregrin (Homo sapiens) (UniProt P55201); test: Binding affinity to biotinylated BRPF1 bromodomain-1 (unknown origin) expressed in Escherichia coli at 0.2 to 1 uM by Biolayer Interferometric analysis; procedure, shortened: as §1
# [29] = target: Bromodomain-containing protein 3 (Homo sapiens) (UniProt Q15059); test: Binding affinity to biotinylated BRD3 bromodomain-1 (unknown origin) expressed in Escherichia coli at 0.2 to 1 uM by Biolayer Interferometric analysis; procedure, shortened: as §1
# [30] = target: Protein polybromo-1 (Homo sapiens) (UniProt Q86U86); test: Binding affinity to biotinylated PB1 bromodomain-6 (unknown origin) expressed in Escherichia coli at 0.2 to 1 uM by Biolayer Interferometric analysis; procedure, shortened: as §1
# [31] = target: Bromodomain-containing protein 9 (Homo sapiens) (UniProt Q9H8M2); test: Binding affinity to biotinylated C-terminal Avi/His-TEV-fused BRD9 (unknown origin) expressed in Escherichia coli by isothermal titration calorimetric analysis
# [32] = target: Bromodomain-containing protein 7 (Homo sapiens) (UniProt Q9NPI1); test: Binding affinity to biotinylated BRD7 (unknown origin) expressed in Escherichia coli at 0.2 to 1 uM by Biolayer Interferometric analysis; procedure, shortened: as §1
# [33] = target: PH-interacting protein (Homo sapiens) (UniProt Q8WWQ0); test: Binding affinity to biotinylated PHIP (unknown origin) expressed in Escherichia coli at 0.2 to 1 uM by Biolayer Interferometric analysis; procedure, shortened: as §1
# [34] = target: Protein polybromo-1 (Homo sapiens) (UniProt Q86U86); test: Binding affinity to biotinylated PB1 bromodomain-4 (unknown origin) expressed in Escherichia coli at 0.2 to 1 uM by Biolayer Interferometric analysis; procedure, shortened: as §1
# [35] = target: Histone acetyltransferase KAT2B (Homo sapiens) (UniProt Q92831); test: Binding affinity to biotinylated PCAF (unknown origin) expressed in Escherichia coli at 0.2 to 1 uM by Biolayer Interferometric analysis; procedure, shortened: as §1
# [36] = target: Tyrosine-protein kinase BAZ1B (Homo sapiens) (UniProt Q9UIG0); test: Binding affinity to biotinylated BAZ1B (unknown origin) expressed in Escherichia coli at 0.2 to 1 uM by Biolayer Interferometric analysis; procedure, shortened: as §1
# [37] = target: SWI/SNF-related matrix-associated actin-dependent regulator of chromatin subfamily A member 2 (Homo sapiens) (UniProt P51531); test: Binding affinity to biotinylated SMARCA2 (unknown origin) expressed in Escherichia coli at 0.2 to 1 uM by Biolayer Interferometric analysis; procedure, shortened: as §1
# [38] = target: Transcription initiation factor TFIID subunit 1-like (Homo sapiens) (UniProt Q8IZX4); test: Binding affinity to biotinylated TAF1L bromodomain-2 (unknown origin) expressed in Escherichia coli at 0.2 to 1 uM by Biolayer Interferometric analysis; procedure, shortened: as §1
# [39] = target: Bromodomain adjacent to zinc finger domain protein 2B (Homo sapiens) (UniProt Q9UIF8); test: Binding affinity to biotinylated C-terminal Avi/His-TEV-tagged BAZ2B (unknown origin) expressed in Escherichia coli at 0.2 to 1 uM by Biolayer Interferometric analysis; procedure, shortened: as §1
# Chain of Transcription initiation factor TFIID subunit 1 (Homo sapiens) (P21675 whole entry): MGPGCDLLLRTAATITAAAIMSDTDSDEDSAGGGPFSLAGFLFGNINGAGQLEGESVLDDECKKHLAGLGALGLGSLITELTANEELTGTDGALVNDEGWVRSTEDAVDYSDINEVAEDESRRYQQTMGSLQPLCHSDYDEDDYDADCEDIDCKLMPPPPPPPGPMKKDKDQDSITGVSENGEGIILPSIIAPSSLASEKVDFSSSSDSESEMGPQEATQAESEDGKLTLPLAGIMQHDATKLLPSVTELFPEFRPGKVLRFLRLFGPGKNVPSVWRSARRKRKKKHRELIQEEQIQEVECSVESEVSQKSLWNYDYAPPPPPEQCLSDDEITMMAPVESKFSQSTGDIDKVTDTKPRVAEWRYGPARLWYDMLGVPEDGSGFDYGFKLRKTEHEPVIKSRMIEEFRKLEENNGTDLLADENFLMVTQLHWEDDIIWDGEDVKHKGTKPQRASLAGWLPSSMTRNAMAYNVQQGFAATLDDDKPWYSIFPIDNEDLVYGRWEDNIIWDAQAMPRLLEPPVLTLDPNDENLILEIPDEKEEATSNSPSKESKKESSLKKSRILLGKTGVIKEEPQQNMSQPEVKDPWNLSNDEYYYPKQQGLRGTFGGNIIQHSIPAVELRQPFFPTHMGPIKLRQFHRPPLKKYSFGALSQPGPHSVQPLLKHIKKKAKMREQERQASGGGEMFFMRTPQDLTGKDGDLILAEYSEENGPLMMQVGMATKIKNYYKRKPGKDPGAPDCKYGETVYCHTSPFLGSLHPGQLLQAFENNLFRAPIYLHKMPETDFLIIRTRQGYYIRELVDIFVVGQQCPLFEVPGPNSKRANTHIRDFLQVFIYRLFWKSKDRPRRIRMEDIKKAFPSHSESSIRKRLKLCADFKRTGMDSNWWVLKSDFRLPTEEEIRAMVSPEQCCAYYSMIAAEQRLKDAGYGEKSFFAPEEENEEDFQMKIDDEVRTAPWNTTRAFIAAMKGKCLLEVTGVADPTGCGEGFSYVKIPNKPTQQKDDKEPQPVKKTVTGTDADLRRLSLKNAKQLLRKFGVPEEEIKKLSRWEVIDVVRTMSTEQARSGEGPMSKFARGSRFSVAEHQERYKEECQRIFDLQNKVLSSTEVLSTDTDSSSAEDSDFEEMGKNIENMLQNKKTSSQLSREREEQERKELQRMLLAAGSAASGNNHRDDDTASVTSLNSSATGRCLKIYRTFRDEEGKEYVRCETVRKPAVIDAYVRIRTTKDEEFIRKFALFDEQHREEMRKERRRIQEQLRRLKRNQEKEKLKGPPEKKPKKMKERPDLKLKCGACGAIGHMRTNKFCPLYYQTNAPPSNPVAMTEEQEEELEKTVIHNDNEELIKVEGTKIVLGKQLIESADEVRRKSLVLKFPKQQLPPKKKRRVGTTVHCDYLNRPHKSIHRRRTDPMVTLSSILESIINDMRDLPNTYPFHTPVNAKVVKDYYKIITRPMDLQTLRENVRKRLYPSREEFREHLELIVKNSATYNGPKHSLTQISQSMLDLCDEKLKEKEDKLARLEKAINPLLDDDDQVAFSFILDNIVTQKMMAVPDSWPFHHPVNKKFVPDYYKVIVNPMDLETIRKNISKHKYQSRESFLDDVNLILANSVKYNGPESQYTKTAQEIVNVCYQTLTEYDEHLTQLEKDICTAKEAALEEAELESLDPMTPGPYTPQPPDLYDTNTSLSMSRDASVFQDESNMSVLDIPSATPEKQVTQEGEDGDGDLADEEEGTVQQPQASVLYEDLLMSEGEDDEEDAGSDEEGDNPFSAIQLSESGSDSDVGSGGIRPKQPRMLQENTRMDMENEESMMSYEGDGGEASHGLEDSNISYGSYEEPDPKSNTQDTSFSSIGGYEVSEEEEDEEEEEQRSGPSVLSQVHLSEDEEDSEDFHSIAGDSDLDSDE
# Chain of Transcription initiation factor TFIID subunit 1-like (Homo sapiens) (Q8IZX4 whole entry, the tested form may be a part): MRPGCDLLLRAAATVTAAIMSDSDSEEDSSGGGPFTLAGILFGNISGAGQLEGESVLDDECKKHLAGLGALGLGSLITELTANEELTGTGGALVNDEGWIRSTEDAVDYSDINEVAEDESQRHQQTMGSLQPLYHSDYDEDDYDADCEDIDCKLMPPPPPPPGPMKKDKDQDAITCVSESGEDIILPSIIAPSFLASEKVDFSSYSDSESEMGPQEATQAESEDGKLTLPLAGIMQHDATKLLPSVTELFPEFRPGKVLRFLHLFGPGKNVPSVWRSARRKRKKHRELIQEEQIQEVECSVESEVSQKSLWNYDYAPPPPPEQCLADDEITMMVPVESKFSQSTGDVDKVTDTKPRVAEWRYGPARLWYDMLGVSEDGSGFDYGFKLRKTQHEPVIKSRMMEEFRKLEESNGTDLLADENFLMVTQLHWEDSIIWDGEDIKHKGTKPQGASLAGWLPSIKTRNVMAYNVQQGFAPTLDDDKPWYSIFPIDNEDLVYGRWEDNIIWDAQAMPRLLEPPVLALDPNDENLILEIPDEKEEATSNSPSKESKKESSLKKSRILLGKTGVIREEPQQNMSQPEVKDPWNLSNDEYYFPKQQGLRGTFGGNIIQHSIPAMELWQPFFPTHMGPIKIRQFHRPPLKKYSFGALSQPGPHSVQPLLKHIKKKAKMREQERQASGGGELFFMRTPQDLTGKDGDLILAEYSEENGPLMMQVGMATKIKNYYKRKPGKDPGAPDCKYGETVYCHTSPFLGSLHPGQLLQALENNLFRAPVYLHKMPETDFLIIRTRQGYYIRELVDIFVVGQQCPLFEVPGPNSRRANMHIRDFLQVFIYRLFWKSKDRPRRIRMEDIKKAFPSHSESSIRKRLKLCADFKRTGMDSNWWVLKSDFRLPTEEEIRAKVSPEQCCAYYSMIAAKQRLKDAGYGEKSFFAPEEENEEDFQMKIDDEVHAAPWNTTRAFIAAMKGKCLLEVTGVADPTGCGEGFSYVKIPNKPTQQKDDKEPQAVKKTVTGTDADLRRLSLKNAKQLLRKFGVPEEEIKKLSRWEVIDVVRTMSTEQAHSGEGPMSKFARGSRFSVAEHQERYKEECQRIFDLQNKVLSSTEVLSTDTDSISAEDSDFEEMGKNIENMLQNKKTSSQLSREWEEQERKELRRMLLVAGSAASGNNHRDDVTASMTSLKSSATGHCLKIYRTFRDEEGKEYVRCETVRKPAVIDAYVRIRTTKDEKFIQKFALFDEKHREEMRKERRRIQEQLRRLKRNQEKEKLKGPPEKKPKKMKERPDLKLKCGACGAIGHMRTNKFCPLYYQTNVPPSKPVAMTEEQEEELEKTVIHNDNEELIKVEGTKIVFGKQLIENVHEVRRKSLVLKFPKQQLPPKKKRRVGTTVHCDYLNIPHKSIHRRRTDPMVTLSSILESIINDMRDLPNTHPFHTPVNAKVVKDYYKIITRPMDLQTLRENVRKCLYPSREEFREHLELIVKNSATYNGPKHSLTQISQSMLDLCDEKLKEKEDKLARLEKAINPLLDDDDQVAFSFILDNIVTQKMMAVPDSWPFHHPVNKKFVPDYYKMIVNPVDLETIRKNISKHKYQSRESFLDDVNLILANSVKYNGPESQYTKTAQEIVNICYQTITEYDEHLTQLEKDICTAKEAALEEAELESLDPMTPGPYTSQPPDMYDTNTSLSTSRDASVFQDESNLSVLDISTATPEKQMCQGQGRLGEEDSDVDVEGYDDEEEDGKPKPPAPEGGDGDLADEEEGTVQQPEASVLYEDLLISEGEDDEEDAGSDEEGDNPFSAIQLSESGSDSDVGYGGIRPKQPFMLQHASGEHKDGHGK
# Chain of Bromodomain-containing protein 3 (Homo sapiens) (Q15059 2-726 limits assumed): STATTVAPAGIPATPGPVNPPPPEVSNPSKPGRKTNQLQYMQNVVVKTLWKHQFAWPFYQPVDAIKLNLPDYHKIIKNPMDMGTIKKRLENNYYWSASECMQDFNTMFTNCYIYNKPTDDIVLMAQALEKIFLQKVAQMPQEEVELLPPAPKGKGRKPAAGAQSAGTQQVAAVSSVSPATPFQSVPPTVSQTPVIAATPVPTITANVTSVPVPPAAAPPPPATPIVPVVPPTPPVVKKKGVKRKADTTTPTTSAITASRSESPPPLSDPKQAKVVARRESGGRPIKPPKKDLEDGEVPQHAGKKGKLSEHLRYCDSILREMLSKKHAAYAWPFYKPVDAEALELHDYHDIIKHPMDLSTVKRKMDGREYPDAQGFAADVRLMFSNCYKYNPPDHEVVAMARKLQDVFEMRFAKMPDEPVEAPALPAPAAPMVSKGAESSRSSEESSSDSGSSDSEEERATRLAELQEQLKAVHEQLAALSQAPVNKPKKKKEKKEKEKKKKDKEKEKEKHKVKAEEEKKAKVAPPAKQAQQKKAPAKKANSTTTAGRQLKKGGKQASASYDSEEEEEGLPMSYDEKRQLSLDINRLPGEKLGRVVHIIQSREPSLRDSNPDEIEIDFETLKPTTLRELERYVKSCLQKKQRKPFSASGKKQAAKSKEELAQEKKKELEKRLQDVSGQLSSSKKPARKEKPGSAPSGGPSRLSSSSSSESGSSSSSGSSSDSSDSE
# Chain of Bromodomain-containing protein 7 (Homo sapiens) (Q9NPI1 whole entry): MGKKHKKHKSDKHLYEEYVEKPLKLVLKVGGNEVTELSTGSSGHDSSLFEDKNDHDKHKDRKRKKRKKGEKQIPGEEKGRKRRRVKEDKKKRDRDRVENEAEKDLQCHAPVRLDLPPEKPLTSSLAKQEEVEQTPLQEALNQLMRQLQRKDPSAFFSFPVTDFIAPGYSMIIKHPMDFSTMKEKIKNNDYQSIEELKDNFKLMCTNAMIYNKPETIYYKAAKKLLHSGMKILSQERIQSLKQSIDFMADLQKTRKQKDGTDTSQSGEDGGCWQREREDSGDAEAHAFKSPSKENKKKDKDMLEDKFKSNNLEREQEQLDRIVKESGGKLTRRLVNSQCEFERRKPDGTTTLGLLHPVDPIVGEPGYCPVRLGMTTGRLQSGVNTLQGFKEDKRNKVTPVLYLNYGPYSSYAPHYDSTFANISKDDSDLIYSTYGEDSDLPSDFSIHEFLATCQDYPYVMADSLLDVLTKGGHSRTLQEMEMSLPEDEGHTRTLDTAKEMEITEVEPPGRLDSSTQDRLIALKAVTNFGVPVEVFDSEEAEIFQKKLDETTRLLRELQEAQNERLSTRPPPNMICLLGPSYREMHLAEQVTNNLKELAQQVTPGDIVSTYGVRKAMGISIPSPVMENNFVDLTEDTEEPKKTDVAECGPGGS
SMILES,Activity [1],Activity [2],Activity [3],Activity [4],Activity [5],Activity [6],Activity [7],Activity [8],Activity [9],Activity [10],Activity [11],Activity [12],Activity [13],Activity [14],Activity [15],Activity [16],Activity [17],Activity [18],Activity [19],Activity [20],other results
CCCOc1ccn2c(C(C)=O)cc(-c3ccccc3S(C)(=O)=O)c2c1,inactive,inactive,inactive,inactive,inactive,inactive,inactive,inactive,inactive,inactive,inactive,inactive,inactive,inactive,inactive,inactive,inactive,inactive,inactive,inactive,Activity [21]: inactive; Activity [22]: inactive; Activity [23]: inactive; Activity [24]: inactive; Activity [25]: inactive; Activity [26]: inactive; Activity [27]: inactive; Activity [28]: inactive; Activity (Peregrin (Homo sapiens)): inactive; Activity [29]: inactive; Activity [30]: inactive; Kb [31]: 0.826 ×10⁶ /M; Activity [32]: inactive; Activity [33]: inactive; Activity [34]: inactive; Activity [35]: inactive; Activity [36]: inactive; Activity [37]: inactive
CCCOc1ccn2c(C(C)=O)cc(-c3cccc(OC)c3)c2c1,inactive,inactive,inactive,inactive,inactive,inactive,inactive,inactive,inactive,inactive,inactive,inactive,inactive,inactive,inactive,inactive,inactive,inactive,inactive,inactive,Activity [38]: inactive; Activity [39]: inactive; Activity [21]: inactive; Activity [22]: inactive; Activity [23]: inactive; Activity [24]: inactive; Activity [25]: inactive; Activity [26]: inactive; Activity [27]: inactive; Activity [28]: inactive; Activity (Peregrin (Homo sapiens)): inactive; Activity [29]: inactive; Activity [30]: inactive; Activity [32]: inactive; Activity [33]: inactive; Activity [34]: inactive; Activity [35]: inactive; Activity [36]: inactive; Activity [37]: inactive
